The results in this text go back to ChEMBL document CHEMBL1149813, “Synthesis of 6-amino-1,4-dihydropyridines that prevent calcium overload and neuronal death” (2008).

SMILES strings stand for the structures.

Assay [1] has as its system SH-SY5Y. As to the kind of experiment: Blockade of high K+-induced increase in calcium uptake in human SH-SY5Y cells at 0.3 uM relative to control. The format is functional.
Assay [2] relates to SH-SY5Y. The experiment in a line: Neuroprotective activity against human SH-SY5Y cells assessed as reduction in K+-induced LDH release at 0.3 uM relative to control. Also noted: scale not given: the % may be the effect or the level left. Format: functional. The method, boiled down: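 SH-SY5Y neuroblastoma cells maintained in DMEM with 10% FCS at 37 °C in 5% CO2, used at passages 3–16. Cells treated before confluence in serum-free DMEM. Cell death from Ca2+ overload induced by 70 mM K+, read as LDH release. Compounds tested at 0.3 (unit as printed); nimodipine as reference. Means ± SEM, at least three cultures in quadruplicate.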

Assay [3] relates to SH-SY5Y. The experiment in a line: Neuroprotective activity against calcium overload-induced cell death in human SH-SY5Y cells at 0.3 uM in presence of K+ relative to control. Format: functional. The method, boiled down: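 SH-SY5Y cells (passages 3–16 after thawing) were grown in DMEM with 10% FCS, glutamine and penicillin/streptomycin at 37 °C in 5% CO2. They were treated with compound before confluence in serum-free DMEM and challenged with 70 mM K+. Read-out was the reduction in the increase of LDH released, relative to a drug-free control. Means ± SEM from at least three cultures in quadruplicate.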

Assay [4] has as its system SH-SY5Y. The experiment in a line: Neuroprotective activity against human SH-SY5Y cells assessed as reduction in H2O2-induced LDH release at 0.3 uM relative to control. Format: functional. Also noted: scale not given: the % may be the effect or the level left. On the technique in general: LDH leaks from cells whose membrane has failed.
Assay [5] concerns SH-SY5Y. The experiment in a line: Neuroprotective activity against free radical-induced cell death in human SH-SY5Y cells at 0.3 uM in presence of H2O2 relative to control.

Regarding `CCOC(=O)C1=C(C)NC(N)=C(C#N)C1c1ccncc1` (stereo not given), the Activity in the assay with SH-SY5Y [1] amounted to 32.6%; with SH-SY5Y [2], 70.5%; in the assay on SH-SY5Y [3], 43.3%; in the assay with SH-SY5Y [4], 66.7%; in the assay on SH-SY5Y [5] it was 46.7%.
As for `Cc1ccc(C2C(C#N)=C(N)NC3=C2C(=O)CC(C)(C)C3)cc1` (stereo not given), the Activity stood at 28.6% in the assay with SH-SY5Y [1]; 68.4% in the assay with SH-SY5Y [2]; 44.4% in the assay on SH-SY5Y [3]; 88.6% with SH-SY5Y [4]; 14.9% with SH-SY5Y [5].
For the compound `CC1(C)CC(=O)C2=C(C1)NC(N)=C(C#N)C2c1ccncc1` (stereo not given), the Activity was 50.4% in the assay on SH-SY5Y [1]; 71.4% in the assay on SH-SY5Y [2]; 39.5% in the assay with SH-SY5Y [3]; 77.7% in the assay on SH-SY5Y [4]; 29.1% in the assay with SH-SY5Y [5].
As to `COc1ccc(C2C(C#N)=C(N)NC3=C2C(=O)CC(C)(C)C3)cc1` (stereo not given), the Activity with SH-SY5Y [1] is recorded as 12.6%; in the assay on SH-SY5Y [2], 69.3%; in the assay on SH-SY5Y [3] it was 43.2%; in the assay on SH-SY5Y [4] it was 77.8%; in the assay on SH-SY5Y [5], 29%.
Consider `CC1(C)CC(=O)C2=C(C1)NC(N)=C(C#N)C2c1ccc(F)cc1` (stereo not given), for which the Activity worked out at 63.9% in the assay with SH-SY5Y [1]; 69.9% in the assay on SH-SY5Y [2]; 42.3% with SH-SY5Y [3]; 75.4% in the assay on SH-SY5Y [4]; 32.4% with SH-SY5Y [5].
In the same order, the values of `CCOC(=O)C1=C(C)NC(N)=C(C#N)C1c1ccc(OC)c(OC)c1` (stereo not given) are 21.8%, 80.5%, 31.2%, 70.2% and 40.8%.
In the same order, the values of `CC1(C)CC(=O)C2=C(C1)NC(N)=C(C#N)C2c1ccccc1` (stereo not given) are 20.8%, 61.2%, 54.7%, 84.2% and 20.6%.
The corresponding values for `CCOC(=O)C1=C(C)NC(N)=C(C#N)C1c1ccc([N+](=O)[O-])cc1` (stereo not given) are 17.6%, 68.9%, 45.7%, 83.4% and 23.1%.
As to `CCOC(=O)C1=C(C)NC(N)=C(C#N)C1c1ccccc1OC` (stereo not given), the Activity in the assay on SH-SY5Y [1] is 24.3%; in the assay with SH-SY5Y [2] it was 78.2%; in the assay with SH-SY5Y [3], 31.5%; in the assay with SH-SY5Y [4] it was 88.4%; with SH-SY5Y [5], 15%.
The corresponding values for `CCOC(=O)C1=C(C)NC(N)=C(C#N)C1c1cccc(OC)c1` (stereo not given) are 25%, 77.9%, 32.1%, 86.1% and 27.7%.
The corresponding values for `CCOC(=O)C1=C(C)NC(N)=C(C#N)C1c1cccc([N+](=O)[O-])c1` (stereo not given) are 27.8%, 79.4%, 30.3%, 84.5% and 21.2%.
In the same order, the values of `CCOC(=O)C1=C(C)NC(N)=C(C#N)C1c1ccccc1` (stereo not given) are 34.03%, 76.26%, 34.1%, 86.7% and 17.3%.
For `CCOC(=O)C1=C(C)NC(N)=C(C#N)C1c1ccc(F)cc1` (stereo not given), the Activity was 7.2% with SH-SY5Y [1]; 72.8% in the assay on SH-SY5Y [2]; 39.8% in the assay on SH-SY5Y [3]; 82.2% in the assay on SH-SY5Y [4]; 24.7% in the assay on SH-SY5Y [5].
The corresponding values for `CCOC(=O)C1=C(C)NC(N)=C(C#N)C1c1ccccc1C(F)(F)F` (stereo not given) are 30.4%, 72.11%, 40.2%, 78.6% and 28.2%.
Take `CCOC(=O)C1=C(C)NC(N)=C(C#N)C1c1cccnc1` (stereo not given): the Activity with SH-SY5Y [1] was found to be 14.1%; in the assay with SH-SY5Y [2], 70.5%; in the assay on SH-SY5Y [3], 43.4%; with SH-SY5Y [4], 84.5%; with SH-SY5Y [5] it was 21.2%.
The corresponding values for `CCOC(=O)C1=C(C)NC(N)=C(C#N)C1c1ccc(-c2ccccc2)cc1` (stereo not given) are 23.9%, 90.9%, 12.9%, 80.3% and 26.2%.
The corresponding values for `CCOC(=O)C1=C(C)NC(N)=C(C#N)C1c1ccc(OC)cc1` (stereo not given) are 11.8%, 89.9%, 14.4%, 77.7% and 31.3%.
In the same order, the values of `CCOC(=O)C1=C(C)NC(N)=C(C#N)C1c1ccc(C)cc1` (stereo not given) are 16.9%, 72.3%, 40.8%, 69.7% and 42.4%.
As for `CCOC(=O)C1=C(C)NC(N)=C(C#N)C1c1ccccc1[N+](=O)[O-]` (stereo not given), the Activity with SH-SY5Y [1] worked out at 16.1%; in the assay on SH-SY5Y [2], 71.11%; with SH-SY5Y [3] it was 42.6%; in the assay on SH-SY5Y [4], 98.8%; in the assay on SH-SY5Y [5], 1.6%.
With `COCCOC(=O)C1=C(C)NC(C)=C(C(=O)OC(C)C)C1c1cccc([N+](=O)[O-])c1` (stereo not given) [NIMODIPINE], the Activity was determined as 45.5% with SH-SY5Y [1]; 75% in the assay on SH-SY5Y [2]; 35.9% in the assay with SH-SY5Y [3]; 75.4% in the assay with SH-SY5Y [4]; 36.03% in the assay on SH-SY5Y [5].
